Screening data as filed in PubChem BioAssay.
CSC inhib: blocks cancer stem cells | cancer stem cell-like cells viability, luminescence | inhibition, % at 7.5 µM | hit rate 1.1% among 300,000; in the data active = inhibition above about 75%; tested in HMLE shEcad cells
UPR CHOP act: activators of apoptotic arm of unfolded protein response (CHOP); CHO-CHOP luciferase reporter, UPR activation, luminescence; percent of tunicamycin response over DMSO baseline; activation, % at 10 µM; hit rate 0.34% among 330,000; AID 449763;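 active = at 10 µM dose, activation of 40% or more, normalized to positive control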
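Test system: CHO-CHOP cells, stable luciferase reporter of PERK-eIF2a-CHOP signalling | Quantity: 500 CHO-CHOP cells per well | Buffer or medium: F12 plus 10% serum | Compound dosing: 10 µM single point, 0.5% DMSO | Schedule: 6 h compound treatment, 37 °C | Signal: Luciferase luminescence | Control set: Tunicamycin high control, DMSO low control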
Mdm2 MdmX PPI: inhibitors of human Mdm2/MdmX interaction; O15151+Q00987; SaOS-2 split-luciferase Mdm2/MdmX complementation, luminescence; inhibition, % at 8 µM; hit rate 3% among 330,000;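 active = inhibition of at least 50% at 8 µM in the primary screen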
Target sequence (O15151 whole entry, looked up): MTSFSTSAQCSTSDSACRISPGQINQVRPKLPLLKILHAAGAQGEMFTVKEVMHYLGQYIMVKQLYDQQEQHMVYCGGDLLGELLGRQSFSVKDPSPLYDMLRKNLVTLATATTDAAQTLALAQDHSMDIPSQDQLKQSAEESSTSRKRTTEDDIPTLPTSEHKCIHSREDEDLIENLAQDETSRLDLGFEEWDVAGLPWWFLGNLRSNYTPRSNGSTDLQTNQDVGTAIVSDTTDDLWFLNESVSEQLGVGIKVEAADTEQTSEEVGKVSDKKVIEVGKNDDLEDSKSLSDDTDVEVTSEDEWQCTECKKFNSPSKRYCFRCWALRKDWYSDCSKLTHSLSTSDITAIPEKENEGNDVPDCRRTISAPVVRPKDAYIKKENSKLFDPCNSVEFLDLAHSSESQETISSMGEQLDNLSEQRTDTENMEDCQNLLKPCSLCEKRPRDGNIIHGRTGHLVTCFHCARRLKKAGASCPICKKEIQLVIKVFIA
Target sequence (Q00987 whole entry, looked up): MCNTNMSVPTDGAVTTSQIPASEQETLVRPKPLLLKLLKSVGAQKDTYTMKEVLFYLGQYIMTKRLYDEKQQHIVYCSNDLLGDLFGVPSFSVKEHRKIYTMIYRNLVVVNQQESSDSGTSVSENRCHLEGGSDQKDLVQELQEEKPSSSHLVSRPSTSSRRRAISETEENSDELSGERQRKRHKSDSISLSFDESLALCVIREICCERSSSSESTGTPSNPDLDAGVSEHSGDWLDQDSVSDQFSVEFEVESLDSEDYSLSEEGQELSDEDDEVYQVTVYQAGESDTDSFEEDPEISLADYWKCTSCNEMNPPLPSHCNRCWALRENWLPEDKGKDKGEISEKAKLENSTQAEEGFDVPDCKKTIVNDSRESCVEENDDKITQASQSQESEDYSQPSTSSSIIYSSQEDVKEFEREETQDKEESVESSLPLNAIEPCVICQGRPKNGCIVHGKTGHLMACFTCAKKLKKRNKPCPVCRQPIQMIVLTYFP
SKKanGAS inh: inhibitors of SKKanGAS S. pyogenes growth in kanamycin (SK-promoter or general growth effect). BacTiter-Glo, 6 h. inhibition, % at 7.5 µM. hit rate 1.3% among 300,000. AID 1662;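 active = mean replicate score, as percent of positive control median, at least 50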;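 note: strain carries kanamycin resistance gene driven by streptokinase promoter and grows in 40 µg/ml kanamycin; loss of luminescence reflects streptokinase promoter inhibition or plain growth inhibition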
Beta cell apopt: blocks beta cell apoptosis; INS-1E cytokine-induced death, ATP luminescence, 48 h; percent of positive-control rescue, neutral wells zero; protection from apoptosis, % (no concentration beside the values); hit rate 0.8% among 300,000;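 active = Every replicate reaches about 75%, or at least half do and their mean reaches it too, limit read from the data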;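 note: higher means more ATP so stronger rescue from cytokine killing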
UPR XBP1 act: adaptive UPR (XBP1) activation. CHO-XBP1 luciferase reporter, IRE1-XBP1 UPR activation, luminescence; percent of tunicamycin response, DMSO as zero. activation, % at 20 µM. hit rate 0.33% among 330,000;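 active = versus positive control, 20 µM dose yields 30% or more activation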
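Material: CHO cell line with stable XBP1 luciferase reporter; buffer or medium: F12 medium containing 10% fetal bovine serum; compound: single point, 20 µM final compound, 1% DMSO; incubation: 6 h treatment, 37 °C; measured by: glow luminescence from Steady-Glo reagent; evaluation: activation, % of tunicamycin; control set: tunicamycin high, DMSO low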
Mdm2-MdmX conf: confirmation of human Mdm2/MdmX interaction inhibitors; shares compounds with Mdm2 MdmX PPI; Mdm2-MdmX binding, luminescent assay; inhibition, % at 8 µM; hit rate 55% among 10,000; AID 489028; in the data active = inhibition above about 40%
Full FLuc ctr: inhibits full-length luciferase, flagging false Mdm2/MdmX hits | SaOS-2 full-length luciferase counterscreen, luminescence | inhibition, % at 8 µM | shares compounds with Mdm2 MdmX PPI | hit rate 77% among 6,200;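 active = mean inhibition at 8 µM reaching about 37%, which flags the compound as non-specific, limit read from the data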;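 note: p53-null SaOS-2 cells with luciferase driven by a doxycycline-inducible promoter; compound on cells about two nights before reading with doxycycline added after day one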
Of the large screens only hits and unclear results are named; the others gave an inactive call (follow-up assays come after a bar, where shown). An excerpt weighted towards active compounds, which were near 4.8% of everything screened.

OC(c1ccncc1)(c1ccc(F)cc1)c1ccc(F)cc1	none
CN1C2CCC1CC(OC(=O)c1ccc(Cl)cc1)C2 (stereo not given)	none (no result: Beta cell apopt)
O=C(c1ccccc1)N1CCC2(CC1)OCCO2	none
CC(=O)O[C@@H]1/C=C/[C@](C)(O)C[C@@H](C)C/C=C/[C@H]2[C@@H]3O[C@]3(C)[C@@H](C)[C@H]3[C@H](Cc4ccccc4)NC(=O)[C@@]312	Mdm2 MdmX PPI 78 | Mdm2-MdmX conf 51 | Full FLuc ctr 42
CC(=O)O[C@@H]1/C=C/[C@](C)(O)C[C@@H](C)C/C=C/[C@H]2[C@H](O)[C@@](C)(O)[C@@H](C)[C@H]3[C@H](Cc4ccccc4)NC(=O)[C@@]312	none
O=C(CSC1c2ccccc2-c2ccccc21)N/N=C/c1ccc(C(=O)O)cc1	none
CCC(=NCCc1ccccc1)c1c(O)n(C)c(=O)n(C)c1=O	none
COC(=O)C1=C(c2ccc(Cl)c(C(F)(F)F)c2)C[C@@H]2CC[C@H]1N2C(=O)N1CCC(O)(c2ccc(Cl)cc2)CC1	Mdm2 MdmX PPI 88 (no result: CSC inhib, SKKanGAS inh) | Mdm2-MdmX conf inactive
CN1[C@@H]2CC[C@H]1CC(OC1c3ccccc3CCc3ccccc31)C2 (stereo not given in full)	Mdm2 MdmX PPI 71 (no result: SKKanGAS inh, Beta cell apopt) | Mdm2-MdmX conf inactive | Full FLuc ctr 70
Cc1c2ccncc2c(C)c2c1[nH]c1ccccc12	CSC inhib 109, Mdm2 MdmX PPI 98, SKKanGAS inh 86, Beta cell apopt 119 | Mdm2-MdmX conf 92 | Full FLuc ctr inactive
O=C(CSC1c2ccccc2-c2ccccc21)N/N=C/c1ccccc1O	CSC inhib 83, Mdm2 MdmX PPI 82, Beta cell apopt 87 | Mdm2-MdmX conf 76 | Full FLuc ctr inactive
COc1cccc(NP(=O)(Oc2ccccc2)Oc2ccccc2)c1	CSC inhib 99, Mdm2 MdmX PPI 58 | Mdm2-MdmX conf 53 | Full FLuc ctr 37
Cc1cccc(NC(=O)C(C)N2CC=C(c3ccccc3)CC2)c1 (stereo not given)	none
COc1cc2c3c(c1OC)Oc1ccc(cc1)C[C@H]1c4c(cc(OC)c(OC)c4Oc4ccc(cc4)C[C@@H]3N(C)CC2)CCN1C	Mdm2 MdmX PPI 100 (no result: CSC inhib, SKKanGAS inh, Beta cell apopt) | Mdm2-MdmX conf 74 | Full FLuc ctr inactive
C[n+]1c(-c2ccccc2)c2cc(N)ccc2c2ccc(N)cc21	Mdm2 MdmX PPI 85, SKKanGAS inh 100, Beta cell apopt 97 | Mdm2-MdmX conf 70 | Full FLuc ctr inactive
COc1cc2c3cc1Oc1cc(ccc1O)C[C@@H]1c4c(cc(OC)c(O)c4Oc4ccc(cc4)C[C@H]3N(C)CC2)CCN1C	Mdm2 MdmX PPI 92 | Mdm2-MdmX conf 76 | Full FLuc ctr 50
COc1cc2c(cc1OC)-c1c(OC)c(OC)c(OC)c3ccnc(c13)C2=O	Mdm2 MdmX PPI 72, Beta cell apopt 89 | Mdm2-MdmX conf 44 | Full FLuc ctr inactive
O=C1Nc2cc(C(=O)N3CCC4(CC3)OCCO4)ccc2S/C1=C\c1ccccc1	Mdm2 MdmX PPI 61 | Mdm2-MdmX conf 50 | Full FLuc ctr 66
COc1cc2c3cc1Oc1cc(ccc1O)C[C@@H]1c4c(cc(OC)c(O)c4Oc4cccc(c4)C[C@@H]3N(C)CC2)CC[N+]1(C)C	none (no result: SKKanGAS inh)
COc1cc2c3cc1Oc1c(OC)c(OC)cc4c1[C@H](Cc1ccc(cc1)Oc1cc(ccc1O)C[C@H]3N(C)CC2)N(C)CC4	Mdm2 MdmX PPI 97 (no result: SKKanGAS inh) | Mdm2-MdmX conf 57 | Full FLuc ctr inactive
COC(=O)[C@@H]1C[C@H]1[C@@H](NP(=O)(c1ccccc1)c1ccccc1)c1ccccc1	Mdm2 MdmX PPI 56 | Mdm2-MdmX conf 40 | Full FLuc ctr 63
O=C(O)CNC1c2ccccc2CSc2ccccc21 (stereo not given)	none (no result: Beta cell apopt)
O=c1ccc2c(O)c3ccoc3cc2o1	none (no result: CSC inhib, SKKanGAS inh, Beta cell apopt)
O=C1CN=C(c2ccccc2F)c2cc(Cl)ccc2N1	none
Cn1ncnc2c(=O)n(C)c(=O)nc1-2	CSC inhib 176, Mdm2 MdmX PPI 92, Beta cell apopt 125 | Mdm2-MdmX conf 84 | Full FLuc ctr inactive
